ChEMBL document CHEMBL1681766, “Structure and property based design of factor Xa inhibitors: pyrrolidin-2-ones with aminoindane and phenylpyrrolidine P4 motifs” (Bioorg Med Chem Lett, 2011)

What was measured:
Assay type in all cases: ADME, organism-based
[1] = Plasma clearance in iv/po dosed Sprague-Dawley rat
Summary of the method: (§1)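 Male Sprague-Dawley rats dosed by intravenous and by oral routes. Pharmacokinetic parameters are derived from these studies.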

[2] = Volume of distribution at steady state in iv/po dosed Sprague-Dawley rat; conditions: in vivo, read-out: Vdss; summary of the method: as §1
[3] = Oral bioavailability in Sprague-Dawley rat; conditions: in vivo; summary of the method: as §1
[4] = Half life in iv/po dosed Sprague-Dawley rat; conditions: in vivo; summary of the method: as §1

Compound	clearance [1] [mL/min/kg]	Vd [2] [L/kg]	bioavailability [3] [%]	half-life [4] [h]
CN(C)[C@@H]1CCc2cc(N3CC[C@H](NS(=O)(=O)c4ccc5cc(Cl)ccc5c4)C3=O)ccc21	7.6	1.7	27	3.4
O=C1[C@@H](NS(=O)(=O)c2ccc3cc(Cl)ccc3c2)CCN1c1ccc([C@@H]2CCCN2)cc1F	2.8	1.7	38	7.5
O=C1[C@@H](NS(=O)(=O)c2ccc3cc(Cl)ccc3c2)CCN1c1ccc([C@H]2CCCN2)cc1F	2.6	1.9	25	10.2
CN(C)[C@H]1CCc2cc(N3CC[C@H](NS(=O)(=O)c4ccc5cc(Cl)ccc5c4)C3=O)ccc21	6	2	61	4.4
CN[C@@H](C)c1ccc(N2CC[C@H](NS(=O)(=O)c3ccc4cc(Cl)ccc4c3)C2=O)c(F)c1			> 10	
CN(C)C1CCc2cc(N3CC[C@H](NS(=O)(=O)/C=C/c4ccc(Cl)s4)C3=O)ccc21 (mixture of isomers)	9.5	1.1	57	1.7
CNC1CCc2cc(N3CC[C@H](NS(=O)(=O)/C=C/c4ccc(Cl)s4)C3=O)ccc21 (mixture of isomers)	2.2	0.9		5.4
CNC1CCc2cc(N3CC[C@H](NS(=O)(=O)c4ccc5cc(Cl)ccc5c4)C3=O)ccc21 (mixture of isomers)	2.5	2.4	25	12.4
CN1CCCC1c1ccc(N2CC[C@H](NS(=O)(=O)/C=C/c3ccc(Cl)s3)C2=O)c(F)c1 (mixture of isomers)	11	0.8	41	1.4
O=C1[C@@H](NS(=O)(=O)/C=C/c2ccc(Cl)s2)CCN1c1ccc(C2CCCN2)cc1F (mixture of isomers)	2.8	0.7	52	3.4
O=C1[C@@H](NS(=O)(=O)c2ccc3cc(Cl)ccc3c2)CCN1c1ccc(C2CCCN2)cc1F (mixture of isomers)	2.7	1.9	24	9
O=C1[C@@H](NS(=O)(=O)c2ccc3c(Cl)c[nH]c3c2)CCN1c1ccc(C2CCCN2)cc1F (mixture of isomers)	1.3	0.8	< 1	11
